The results in this text go back to paper PMC3957490 (Neuron, 2014).

What all share (type): cell-based
The target in test [1] is T1, 2AC1/2AC2 (tagged GluN1/GluN2A) (Rattus norvegicus, UniProt P35439+Q00959). In words: two-electrode voltage clamp, Xenopus oocytes. A digest of the protocol:
(§1)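 Oocytes injected with about 10 ng total cRNA of rat GluN1-1a plus wild-type or C1/C2-tagged GluN2 (tagged at 1:6:6); two-electrode voltage clamp. GluN2A-selective antagonists: 100 μM glutamate + 3 μM glycine. Divalent metal inhibitor: 50 μM glutamate + 50 μM glycine, −20 mV, kept below 300 nM, pH 7.3 (also 7.8, 6.8). GluN2B-selective antagonists: 100 μM glutamate + 50 μM glycine, −40 mV. IC50 from fitted concentration-response data, mean ± SEM over N oocytes.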
For orientation: Two-electrode voltage clamp holds a large cell at a set potential and records current.

Test [2] addresses T2, 2AC1/2BAC2 (GluN1/GluN2A/GluN2B triheteromer) (Rattus norvegicus, UniProt P35439+Q00959+Q00960). Nature of the test: two-electrode voltage clamp, Xenopus oocytes.
For test [3], the target named is T3, wt 2A/2A (wild type GluN1/GluN2A) (Rattus norvegicus, UniProt P35439+Q00959). Nature of the test: two-electrode voltage clamp, Xenopus oocytes. The method in brief:
as §1

The target in test [4] is wt 2B/2B (wild type GluN1/GluN2B) (Rattus norvegicus, UniProt P35439+Q00960). In words: whole-cell patch clamp, HEK293 cells. To be noted: agonist; […] glutamate, […] glycine. On the technique in general: In patch-clamp work, channel activity is measured electrically.
The target in test [5] is T1, 2AC1/2AC2 (tagged GluN1/GluN2A). In words: whole-cell patch clamp, HEK293 cells. Particulars: agonist; […] glutamate, […] glycine.
In test [6] the target is T2, 2AC1/2BAC2 (GluN1/GluN2A/GluN2B triheteromer). Nature of the test: whole-cell patch clamp, HEK293 cells. Particulars: agonist; […] glutamate, […] glycine.
Test [7] has as its target T3, wt 2A/2A (wild type GluN1/GluN2A). Nature of the test: whole-cell patch clamp, HEK293 cells. To be noted: agonist; […] glutamate, […] glycine.
Test [8] has as its target 2BAC1/2BAC2 (tagged GluN1/GluN2B with GluN2A CTD) (Rattus norvegicus, UniProt P35439+Q00960). Nature of the test: whole-cell patch clamp, HEK293 cells. To be noted: agonist; […] glutamate, […] glycine.

T1 sequence (Q00959 23-1464, other chains not shown): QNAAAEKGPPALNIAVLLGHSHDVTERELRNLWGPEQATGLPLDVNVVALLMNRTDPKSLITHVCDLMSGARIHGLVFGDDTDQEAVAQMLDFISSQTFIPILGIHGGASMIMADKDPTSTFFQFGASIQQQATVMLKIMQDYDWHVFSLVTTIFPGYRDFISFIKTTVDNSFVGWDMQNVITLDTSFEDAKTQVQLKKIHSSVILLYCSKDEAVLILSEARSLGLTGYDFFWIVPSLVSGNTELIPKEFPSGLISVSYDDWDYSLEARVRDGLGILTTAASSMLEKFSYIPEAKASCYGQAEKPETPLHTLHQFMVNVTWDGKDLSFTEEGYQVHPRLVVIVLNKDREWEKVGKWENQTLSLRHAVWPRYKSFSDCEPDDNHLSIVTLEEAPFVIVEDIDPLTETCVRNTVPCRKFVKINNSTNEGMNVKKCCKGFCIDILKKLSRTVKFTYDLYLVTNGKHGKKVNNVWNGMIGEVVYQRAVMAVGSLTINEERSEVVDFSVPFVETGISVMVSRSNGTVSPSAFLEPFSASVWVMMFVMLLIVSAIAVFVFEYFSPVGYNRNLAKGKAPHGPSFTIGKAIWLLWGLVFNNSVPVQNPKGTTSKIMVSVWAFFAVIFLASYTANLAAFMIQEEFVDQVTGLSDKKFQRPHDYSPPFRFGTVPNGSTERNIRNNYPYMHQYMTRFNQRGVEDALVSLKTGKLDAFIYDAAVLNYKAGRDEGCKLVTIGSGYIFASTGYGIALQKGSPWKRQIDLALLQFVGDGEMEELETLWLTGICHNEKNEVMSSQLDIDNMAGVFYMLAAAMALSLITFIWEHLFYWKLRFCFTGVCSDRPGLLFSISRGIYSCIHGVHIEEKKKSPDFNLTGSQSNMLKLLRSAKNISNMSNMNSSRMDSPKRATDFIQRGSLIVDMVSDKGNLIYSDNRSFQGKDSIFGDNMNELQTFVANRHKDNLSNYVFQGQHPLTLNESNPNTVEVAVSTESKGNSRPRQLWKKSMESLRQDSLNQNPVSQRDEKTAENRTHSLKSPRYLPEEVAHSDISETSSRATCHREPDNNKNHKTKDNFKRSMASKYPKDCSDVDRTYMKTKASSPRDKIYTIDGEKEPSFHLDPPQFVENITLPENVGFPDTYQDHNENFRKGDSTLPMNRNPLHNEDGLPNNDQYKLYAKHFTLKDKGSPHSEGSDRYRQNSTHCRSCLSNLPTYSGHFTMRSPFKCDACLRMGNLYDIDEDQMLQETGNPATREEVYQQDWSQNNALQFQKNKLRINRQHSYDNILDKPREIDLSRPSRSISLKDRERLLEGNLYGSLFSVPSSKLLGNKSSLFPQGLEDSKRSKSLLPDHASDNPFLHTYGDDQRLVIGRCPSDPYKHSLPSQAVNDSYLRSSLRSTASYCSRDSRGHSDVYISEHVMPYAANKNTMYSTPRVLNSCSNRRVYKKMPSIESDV
T3 sequence (Q00959 23-1464, other chains not shown): as above
T2 sequence (Q00959 23-1464, other chains not shown): as above

Usually IC50 stands for the point on the concentration scale where inhibition reaches its midpoint. For `O=C(NNC(=O)c1ccc(CNS(=O)(=O)c2ccc(F)c(Cl)c2)cc1)c1ccccc1` [TCN-201], the IC50 in test [1] is 360 ± 20 nM; in test [2], 1350 ± 130 nM; in test [3], 370 ± 30 nM.
With `N[C@@H](CCC(=O)O)C(=O)O` [glutamate], the “Brief glutamate activation (5 ms) / τweighted” value in test [4] is given as 314 ± 13 ms; in test [5] it was 33 ± 2 ms; in test [6] it was 57 ± 4 ms; in test [7], 32 ± 1 ms; in test [8] it was 274 ± 24 ms.
